In ChEMBL document CHEMBL5338772, “Stereochemical Control of Splice Modulation in FD-895 Analogues” (J Med Chem, 2023):
Calls of active or inactive are those of the source. The calls are words filed in the database; no cut-off is given here.

Columns and labels:
[1] = tested on: HCT-116; experiment: Cytotoxicity against human HCT-116 cells assessed as reduction in cell viability at 34 nM incubated for 4 hrs by MTS assay; type: toxicity, cell-based; details: hct-116, 4 h, 0.034 µM
[2] = tested on: SF3B1 pre-mRNA; experiment: Modulation of splicing in SF3B1 pre-mRNA in human HCT-116 cells assessed as intron 13 retention level at 34 nM incubated for 4 hrs by qRT-PCR analysis; type: functional, cell-based; details: filed as modulator
Procedure, shortened: (§1)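 HCT-116 cells in supplemented McCoy's 5a, compound added from DMSO stock to a final 0.5% DMSO, 4 h at a single standardized concentration per analogue. Total RNA isolated and DNase-treated (1 µg). qPCR used 2.5 µM each primer on 5 ng cDNA, 40 cycles. Intron retention was computed by the 2^-CT method relative to GAPDH and expressed versus untreated cells set to 1.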

[3] = Cytotoxicity against human HCT-116 cells assessed as cell growth inhibition incubated for 72 hrs by MTS assay; type: toxicity, cell-based
Procedure, shortened: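 HCT-116 cells (ATCC; split every other day, no more than five generations, mycoplasma-tested) plated at 5 × 10³ cells/well in supplemented McCoy's 5a and grown 24 h at 37 °C, 5% CO₂. Compound added from DMSO (0.5% DMSO final) for 72 h. Cells washed with PBS, MTS reagent added for 2 h at 37 °C, A490 read against A690. GI₅₀ fitted from dose curves of 3 biological replicates.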

[4] = tested on: HCT-116; experiment: Cytotoxicity against human HCT-116 cells assessed as reduction in cell viability at 500 nM incubated for 24 hrs by MTS assay; type: toxicity, cell-based; details: hct-116, 24 h, 0.5 µM
Procedure, shortened: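 HCT-116 cells plated at 5 × 10³ cells/well in supplemented McCoy's 5a and grown 24 h at 37 °C, 5% CO₂. Compound given at 500 nM, the top dose of the 24 h splicing series, in 0.5% DMSO for 24 h. Cells washed with PBS, MTS reagent added for 2 h at 37 °C, A490 read against A690.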

[5] = tested on: SF3A1 pre-mRNA; experiment: Modulation of splicing in SF3A1 pre-mRNA in human HCT-116 cells assessed as intron 6 retention level at 34 nM incubated for 4 hrs by qRT-PCR analysis; type: functional, cell-based; details: filed as modulator
[6] = tested on: HCT-116; experiment: Downregulation of SF3 mRNA expression in human HCT-116 cells at 34 nM incubated for 4 hrs by qRT-PCR analysis; type: functional, cell-based
[7] = tested on: SF3A3 pre-mRNA; experiment: Modulation of splicing in SF3A3 pre-mRNA in human HCT-116 cells assessed as intron 5 retention level at 34 nM incubated for 4 hrs by qRT-PCR analysis; type: functional, cell-based; details: filed as modulator
[8] = tested on: DNAJB1 pre-mRNA; experiment: Modulation of splicing in DNAJB1 pre-mRNA in human HCT-116 cells assessed as intron 2 retention level at 34 nM incubated for 4 hrs by qRT-PCR analysis; type: functional, cell-based; details: filed as modulator
[9] = tested on: SF3B2 pre-mRNA; experiment: Modulation of splicing in SF3B2 pre-mRNA in human HCT-116 cells assessed as intron 10 retention level at 34 nM incubated for 4 hrs by qRT-PCR analysis; type: functional, cell-based; details: filed as modulator; procedure, shortened: as §1
[10] = tested on: SF3A3 pre-mRNA; experiment: Modulation of splicing in SF3A3 pre-mRNA in human HCT-116 cells assessed as intron 5 retention level at 44 nM incubated for 4 hrs by qRT-PCR analysis; type: functional, cell-based; details: filed as modulator
[11] = tested on: AURKA pre-mRNA; experiment: Modulation of splicing in AURKA pre-mRNA in human HCT-116 cells assessed as effect on exon 4 skipping at 44 nM incubated for 4 hrs by qRT-PCR analysis; type: functional, cell-based; details: filed as modulator
[12] = tested on: DNAJB1 pre-mRNA; experiment: Modulation of splicing in DNAJB1 pre-mRNA in human HCT-116 cells assessed as intron 2 retention level at 44 nM incubated for 4 hrs by qRT-PCR analysis; type: functional, cell-based; details: filed as modulator
[13] = tested on: HCT-116; experiment: Cytotoxicity against human HCT-116 cells assessed as reduction in cell viability at 44 nM incubated for 4 hrs by MTS assay; type: toxicity, cell-based; details: hct-116, 4 h, 0.044 µM
[14] = tested on: SF3B1 pre-mRNA; experiment: Modulation of splicing in SF3B1 pre-mRNA in human HCT-116 cells assessed as intron 13 retention level at 44 nM incubated for 4 hrs by qRT-PCR analysis; type: functional, cell-based; details: filed as modulator; procedure, shortened: as §1
[15] = tested on: SF3B2 pre-mRNA; experiment: Modulation of splicing in SF3B2 pre-mRNA in human HCT-116 cells assessed as intron 10 retention level at 44 nM incubated for 4 hrs by qRT-PCR analysis; type: functional, cell-based; details: filed as modulator; procedure, shortened: as §1
[16] = tested on: SF3A1 pre-mRNA; experiment: Modulation of splicing in SF3A1 pre-mRNA in human HCT-116 cells assessed as intron 6 retention level at 44 nM incubated for 4 hrs by qRT-PCR analysis; type: functional, cell-based; details: filed as modulator
[17] = tested on: SF3A1 pre-mRNA; experiment: Modulation of splicing in SF3A1 pre-mRNA in human HCT-116 cells assessed as intron 6 retention level at 42 nM incubated for 4 hrs by qRT-PCR analysis; type: functional, cell-based; details: filed as modulator
[18] = tested on: SF3A3 pre-mRNA; experiment: Modulation of splicing in SF3A3 pre-mRNA in human HCT-116 cells assessed as intron 5 retention level at 42 nM incubated for 4 hrs by qRT-PCR analysis; type: functional, cell-based; details: filed as modulator
[19] = tested on: DNAJB1 pre-mRNA; experiment: Modulation of splicing in DNAJB1 pre-mRNA in human HCT-116 cells assessed as reduction in intron 2 retention level at 100 to 500 nM incubated for 24 hrs by qRT-PCR analysis; type: functional, cell-based; details: filed as modulator, dose 100-500 nM
Procedure, shortened: (§2)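 HCT-116 cells in supplemented McCoy's 5a with 0.5% DMSO, treated 24 h at 100, 250 or 500 nM; untreated cells as control. Total RNA isolated, 1 µg DNase I-treated, reverse transcribed. qPCR on 5 ng cDNA with 2.5 µM each primer, 40 cycles of 95 °C 30 s, 55 °C 60 s, 72 °C 60 s. Splice-event primers for intron retention or exon skipping; SF2 primers measure total expression. 2^-CT method relative to GAPDH, untreated set at 1.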

[20] = tested on: HCT-116; experiment: Downregulation of PLK-1 mRNA expression in human HCT-116 cells at 100 to 500 nM incubated for 24 hrs by qRT-PCR analysis; type: functional, cell-based; details: dose 100-500 nM; procedure, shortened: as §2
[21] = tested on: DNAJB1 pre-mRNA; experiment: Modulation of splicing in DNAJB1 pre-mRNA in human HCT-116 cells assessed as intron 2 retention level at 42 nM incubated for 4 hrs by qRT-PCR analysis; type: functional, cell-based; details: filed as modulator
[22] = tested on: SF3B1 pre-mRNA; experiment: Modulation of splicing in SF3B1 pre-mRNA in human HCT-116 cells assessed as intron 13 retention level at 42 nM incubated for 4 hrs by qRT-PCR analysis; type: functional, cell-based; details: filed as modulator; procedure, shortened: as §1
[23] = tested on: SF3B2 pre-mRNA; experiment: Modulation of splicing in SF3B2 pre-mRNA in human HCT-116 cells assessed as increase in intron 10 retention level incubated for 24 hrs by qRT-PCR analysis; type: functional, cell-based; details: filed as modulator, dose 100-500 nM
Procedure, shortened: (§3)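 HCT-116 cells in supplemented McCoy's 5a with 0.5% final DMSO were treated for 24 h at 100, 250 or 500 nM. Total RNA isolated and DNase-treated (1 µg). qPCR used 2.5 µM each primer on 5 ng cDNA, 40 cycles. Intron retention was computed by the 2^-CT method relative to GAPDH and expressed versus untreated cells set to 1.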

[24] = tested on: SF3B2 pre-mRNA; experiment: Modulation of splicing in SF3B2 pre-mRNA in human HCT-116 cells assessed as intron 10 retention level at 42 nM incubated for 4 hrs by qRT-PCR analysis; type: functional, cell-based; details: filed as modulator; procedure, shortened: as §1
[25] = tested on: HCT-116; experiment: Cytotoxicity against human HCT-116 cells assessed as reduction in cell viability at 42 nM incubated for 4 hrs by MTS assay; type: toxicity, cell-based; details: hct-116, 4 h, 0.042 µM
[26] = tested on: SF3B1 pre-mRNA; experiment: Modulation of splicing in SF3B1 pre-mRNA in human HCT-116 cells assessed as increase in intron 13 retention level incubated for 24 hrs by qRT-PCR analysis; type: functional, cell-based; details: filed as modulator, dose 100-500 nM; procedure, shortened: as §3
[27] = tested on: AURKA pre-mRNA; experiment: Modulation of splicing in AURKA pre-mRNA in human HCT-116 cells assessed as effect on exon 4 skipping at 42 nM incubated for 4 hrs by qRT-PCR analysis; type: functional, cell-based; details: filed as modulator
[28] = tested on: HCT-116; experiment: Downregulation of SF2 mRNA expression in human HCT-116 cells at 100 to 500 nM incubated for 24 hrs by qRT-PCR analysis; type: functional, cell-based; details: dose 100-500 nM; procedure, shortened: as §2

With `CC[C@H](OC)[C@@H](C)[C@H]1O[C@@H]1[C@H](O)[C@H](C)/C=C/C=C(\C)[C@H]1OC(=O)C[C@H](O)CC[C@@](C)(O)[C@@H](OC(C)=O)/C=C/[C@@H]1C` the Activity [1] was “Non-Toxic”, the Activity [2] was less than 3 and the GI50 at 72 h [3] was 1.9 nM. The Activity [4] was “Non-Toxic”, the Activity [5] was greater than 3 and the Activity [6] was “Active”. The Activity [7] was less than 3, the Activity [8] was greater than 3 and the Activity [9] was greater than 3.

With `CC[C@H](OC)[C@@H](C)[C@H]1O[C@@H]1[C@H](OC)[C@H](C)/C=C/C=C(\C)[C@H]1OC(=O)C[C@H](O)CC[C@@](C)(O)[C@@H](OC(C)=O)/C=C/[C@@H]1C` the GI50 at 72 h [3] was 2.6 nM, the Activity [10] was less than 3 and the Activity [4] was “Non-Toxic”. For the same molecule, the Activity [11] was “Active”, the Activity [12] was greater than 3 and the Activity [13] was “Non-Toxic”. The Activity [14] was less than 3, the Activity [15] was greater than 3 and the Activity [16] was greater than 3.

For `CC[C@H](OC)[C@@H](C)[C@H]1O[C@@H]1[C@@H](O)[C@H](C)/C=C/C=C(\C)[C@H]1OC(=O)C[C@H](O)CC[C@@](C)(O)[C@H](OC(C)=O)/C=C/[C@@H]1C`, the GI50 at 72 h [3] was 860 nM.

Molecule `CC[C@H](OC)[C@@H](C)[C@H]1O[C@@H]1[C@@H](O)[C@H](C)/C=C/C=C(\C)[C@H]1OC(=O)C[C@H](O)CC[C@@](C)(O)[C@@H](OC(C)=O)/C=C/[C@@H]1C` has an Activity [17] greater than 3, an Activity [18] of less than 3 and a GI50 at 72 h [3] of 2.2 nM. For the same molecule, the Activity [19] was “Active”, the Activity [4] was “Non-Toxic” and the Activity [20] was “inactive”. For the same molecule, the Activity [21] was greater than 3, the Activity [22] was less than 3 and the Activity [23] was “Dose-Dependent Effect”. For the same molecule, the Activity [24] was greater than 3, the Activity [25] was “Non-Toxic” and the Activity [26] was “Dose-Dependent Effect”. The Activity [27] was “Active” and the Activity [28] was “inactive”.
